According to ChEMBL document CHEMBL1770084, “An inhibitor-like binding mode of a carbonic anhydrase activator within the active site of isoform II” (Bioorg Med Chem Lett, 2011):

How the values were obtained:
[1] = molecular target: Carbonic anhydrase 12 (Homo sapiens) (UniProt O43570); assay: Binding affinity to human transmembrane carbonic anhydrase 12
[2] = molecular target: Carbonic anhydrase 2 (Homo sapiens) (UniProt P00918); assay: Inhibition of human carbonic anhydrase 2 activity at 20 uM after 48 hrs by CO2 hydration stopped-flow assay relative to control
Outline: (§1)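 hCA II (10 nM) held with test compound at 20 µM (stated as 20 lM in the footnote) for 15 min to 144 h before assay. Activity then read by stopped-flow CO2 hydrase assay. Values are % of initial enzyme activity with no test compound, which is set to 100%.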

[3] = molecular target: Carbonic anhydrase 1 (Homo sapiens) (UniProt P00915); assay: Activation of human cytosolic carbonic anhydrase 1 preincubated for 15 mins by CO2 hydration stopped-flow assay
Chain of Carbonic anhydrase 1 (Homo sapiens) (P00915 2-261 limits assumed): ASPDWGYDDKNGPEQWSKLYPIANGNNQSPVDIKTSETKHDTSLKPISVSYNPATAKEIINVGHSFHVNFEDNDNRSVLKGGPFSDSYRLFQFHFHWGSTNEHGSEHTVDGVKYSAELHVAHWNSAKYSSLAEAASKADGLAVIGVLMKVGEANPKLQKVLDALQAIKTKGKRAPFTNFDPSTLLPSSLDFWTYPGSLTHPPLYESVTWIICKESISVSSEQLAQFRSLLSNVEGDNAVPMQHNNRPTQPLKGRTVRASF

[4] = molecular target: Carbonic anhydrase 7 (Homo sapiens) (UniProt P43166); assay: Binding affinity to human cytosolic carbonic anhydrase 7
Chain of Carbonic anhydrase 7 (Homo sapiens) (P43166 whole entry): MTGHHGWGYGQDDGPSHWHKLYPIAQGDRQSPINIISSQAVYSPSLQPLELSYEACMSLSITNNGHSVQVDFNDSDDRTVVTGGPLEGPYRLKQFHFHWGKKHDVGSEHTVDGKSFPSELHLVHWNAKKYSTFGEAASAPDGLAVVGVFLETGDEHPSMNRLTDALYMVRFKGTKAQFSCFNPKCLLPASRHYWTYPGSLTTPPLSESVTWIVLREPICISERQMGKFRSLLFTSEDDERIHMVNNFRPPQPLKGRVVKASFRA

[5] = molecular target: Carbonic anhydrase 2 (Homo sapiens) (UniProt P00918); assay: Activation of human carbonic anhydrase 2 activity at 20 uM after 12 hrs by CO2 hydration stopped-flow assay relative to control; outline: as §1
[6] = molecular target: Carbonic anhydrase 9 (Homo sapiens) (UniProt Q16790); assay: Activation of human transmembrane carbonic anhydrase 9 preincubated for 15 mins by CO2 hydration stopped-flow assay
[7] = molecular target: Carbonic anhydrase 2 (Homo sapiens) (UniProt P00918); assay: Activation of human carbonic anhydrase 2 activity at 20 uM after 15 mins by CO2 hydration stopped-flow assay relative to control; outline: as §1
[8] = molecular target: Carbonic anhydrase 12 (Homo sapiens) (UniProt O43570); assay: Activation of human transmembrane carbonic anhydrase 12 preincubated for 15 mins by CO2 hydration stopped-flow assay
[9] = molecular target: Carbonic anhydrase 2 (Homo sapiens) (UniProt P00918); assay: Binding affinity to human cytosolic carbonic anhydrase 2
[10] = molecular target: Carbonic anhydrase 2 (Homo sapiens) (UniProt P00918); assay: Activation of human cytosolic carbonic anhydrase 2 preincubated for 15 mins by CO2 hydration stopped-flow assay
[11] = molecular target: Carbonic anhydrase 2 (Homo sapiens) (UniProt P00918); assay: Inhibition of human carbonic anhydrase 2 activity at 20 uM after 72 hrs by CO2 hydration stopped-flow assay relative to control; outline: as §1
[12] = molecular target: Carbonic anhydrase 2 (Homo sapiens) (UniProt P00918); assay: Inhibition of human carbonic anhydrase 2 activity at 20 uM after 96 hrs by CO2 hydration stopped-flow assay relative to control; outline: as §1
[13] = molecular target: Carbonic anhydrase 2 (Homo sapiens) (UniProt P00918); assay: Activation of human carbonic anhydrase 2 activity at 20 uM after 24 hrs by CO2 hydration stopped-flow assay relative to control; outline: as §1
[14] = molecular target: Carbonic anhydrase 2 (Homo sapiens) (UniProt P00918); assay: Activation of human carbonic anhydrase 2 activity at 20 uM after 36 hrs by CO2 hydration stopped-flow assay relative to control; outline: as §1
[15] = molecular target: Carbonic anhydrase 9 (Homo sapiens) (UniProt Q16790); assay: Binding affinity to human transmembrane carbonic anhydrase 9
[16] = molecular target: Carbonic anhydrase 14 (Homo sapiens) (UniProt Q9ULX7); assay: Activation of human transmembrane carbonic anhydrase 14 preincubated for 15 mins by CO2 hydration stopped-flow assay
Chain of Carbonic anhydrase 14 (Homo sapiens) (Q9ULX7 whole entry): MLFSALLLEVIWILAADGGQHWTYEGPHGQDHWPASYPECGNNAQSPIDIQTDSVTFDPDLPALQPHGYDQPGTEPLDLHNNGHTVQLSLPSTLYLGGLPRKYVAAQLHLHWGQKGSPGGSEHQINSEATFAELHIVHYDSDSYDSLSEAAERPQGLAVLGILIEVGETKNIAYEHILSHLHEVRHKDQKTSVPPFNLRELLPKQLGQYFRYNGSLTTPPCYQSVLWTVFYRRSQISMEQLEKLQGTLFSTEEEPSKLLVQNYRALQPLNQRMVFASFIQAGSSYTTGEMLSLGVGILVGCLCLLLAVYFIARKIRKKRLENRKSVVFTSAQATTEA

[17] = molecular target: Carbonic anhydrase 7 (Homo sapiens) (UniProt P43166); assay: Activation of human cytosolic carbonic anhydrase 7 preincubated for 15 mins by CO2 hydration stopped-flow assay
[18] = molecular target: Carbonic anhydrase 1 (Homo sapiens) (UniProt P00915); assay: Binding affinity to human cytosolic carbonic anhydrase 1
[19] = molecular target: Carbonic anhydrase 2 (Homo sapiens) (UniProt P00918); assay: Activation of human carbonic anhydrase 2 activity at 20 uM after 1 hr by CO2 hydration stopped-flow assay relative to control; outline: as §1
[20] = molecular target: Carbonic anhydrase 2 (Homo sapiens) (UniProt P00918); assay: Inhibition of human carbonic anhydrase 2 activity at 20 uM after 144 hrs by CO2 hydration stopped-flow assay relative to control; outline: as §1
[21] = molecular target: Carbonic anhydrase 14 (Homo sapiens) (UniProt Q9ULX7); assay: Binding affinity to human transmembrane carbonic anhydrase 14

Chain of Carbonic anhydrase 12 (Homo sapiens) (O43570 whole entry): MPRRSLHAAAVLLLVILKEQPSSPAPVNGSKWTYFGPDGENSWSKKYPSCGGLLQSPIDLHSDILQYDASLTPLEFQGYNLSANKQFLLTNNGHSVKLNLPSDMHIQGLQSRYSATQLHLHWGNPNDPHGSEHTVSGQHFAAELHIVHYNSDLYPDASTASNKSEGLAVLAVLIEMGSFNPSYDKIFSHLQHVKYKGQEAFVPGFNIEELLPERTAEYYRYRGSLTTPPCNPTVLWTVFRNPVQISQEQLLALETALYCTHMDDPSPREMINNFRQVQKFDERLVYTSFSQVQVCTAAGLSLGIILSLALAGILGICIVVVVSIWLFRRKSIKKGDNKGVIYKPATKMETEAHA

Structure (SMILES): Cc1cc(C)[n+](CCc2c[nH]cn2)c(C)c1
- Activity [1]: 0.08 µM
- inhibition [2]: 65%
- Ka [3]: 3.15 µM
- Activity [4]: 3.15 µM
- Activity [5]: 154%
- Ka [6]: 0.76 µM
- Activity [7]: 156%
- Ka [8]: 0.96 µM
- Activity [9]: 3.15 µM
- Ka [10]: 18 µM
- inhibition [11]: 14%
- inhibition [12]: 5%
- Activity [13]: 149%
- Activity [14]: 147%
- Activity [15]: 0.08 µM
- Ka [16]: 0.08 µM
- Ka [17]: 7.71 µM
- Activity [18]: 3.15 µM
- Activity [19]: 153%
- inhibition [20]: 3%
- Activity [21]: 0.08 µM
